# An excerpt weighted towards active compounds, which were near 3.9% of everything screened.
# HSF1 inh: HSF1 inhibition; NIH3T3-HGL HSE-luciferase, MG132-induced, luminescence 8 h; active compounds read low; activity change, negative = inhibition, % at 7.5 µM (by protocol); 0.77% of 300,000 active;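 active means more than half of replicate wells show activity change below -50%, luminescence cut by over half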;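 further: luciferase reports HSF-1 transcriptional activity via heat shock element; 0% = median of DMSO wells and -100% = zero luminescence signal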
# HCV core dimer: blocks dimerization of HCV core protein. AID 1899. inhibition, % at 5 µM. TR-FRET GST/Flag-core106 dimerization, 1536-well. 0.33% of 300,000 active;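 active means inhibition above the mean of all tested compounds plus 3 SD, set per screening campaign, cut at about 45% in these data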
#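 Assay system: tagged HCV core106 pair (GST and Flag); medium: KF-containing HEPES buffer, pH 7.45, DTT, CHAPS, BSA; also added: Eu donor and XL665 acceptor anti-tag antibodies; dosing: 5 µM single dose; timing: compound-protein-antibody incubation 4 h at 22.5 °C; signal: TR-FRET 671 and 617 nm emission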
# DNA FID counter-1: fluorescent intercalator displacement, NS3 helicase counter-screen. DNA fluorescent intercalator displacement, fluorescence. inhibition, % at 7.9 µM. 0.17% of 290,000 active;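 further: 0% = vehicle and 100% = reference compound; higher means more ethidium bromide displaced from hairpin DNA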
# HSF-1 act: increases HSF-1 driven luciferase reporter signal | NIH3T3-HGL HSF-1 luciferase reporter, MG132, 8 h; 100% = twice DMSO control signal | activation, % at 9 µM | 1.7% of 300,000 active;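 active means mean replicate activation of at least 50% with a set share of replicates each reaching 50%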;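 further: 0% = median of the neutral control wells and 100% = twice that signal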
# HCV NS3 hel inh: inhibitors of Hepatitis C virus NS3 helicase; inhibition, % at 10.9 µM; NS3 helicase DNA unwinding, Cy5 molecular beacon fluorescence; 0.56% of 290,000 active; AID 1800;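 active means inhibition above the mean of all tested compounds plus 3 SD, set per campaign, cut at about 35% in these data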;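 further: 0% = DMSO wells and 100% = thioflavine S control wells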
#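 assay system = NS3 helicase fragment of HCV | buffer or medium = MOPS pH 6.5, MgCl2, DTT, Tween20, BSA | timing = 60 min unwinding reaction at 25 °C after ATP addition | signal = Cy5 beacon fluorescence read at start and 1 h | read-out basis = % inhibition of unwinding | control set = low DMSO, high thioflavine S at 110 µM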
# HSP90 refold inh: HSP90 refolding inhibition in rabbit reticulocyte lysate. inhibition, % at 5.6 µM. 0.91% of 290,000 active. AID 1789. luciferase refolding luminescence, 3 h;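 active means inhibition above the screen-wide mean plus 3 SD, computed separately per campaign, cut at about 16% in these data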;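 further: 0% = DMSO wells and 100% = 60 µM geldanamycin wells; inhibitors lower the luminescence because luciferase stays unfolded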
# NS3 hel confirm: HCV NS3 helicase inhibition, confirmation assay | 31% of 1,600 active | shares compounds with HCV NS3 hel inh | NS3 helicase DNA unwinding, Cy5 molecular beacon fluorescence | inhibition, % at 10.9 µM;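 active means inhibition above the mean of all tested compounds plus 3 SD, cutoff set per campaign, cut at about 36% in these data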
# DNA FID counter-2: counter-screen for HCV NS3 helicase inhibitors: DNA intercalator displacement. shares compounds with HCV NS3 hel inh. DNA fluorescent intercalator displacement, fluorescence. inhibition, % at 7.9 µM. 4% of 1,600 active;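 further: 0% = vehicle and 100% = reference compound; higher means more displacement of ethidium bromide from the DNA hairpin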
# DNA FID DR: DNA intercalator displacement in dose response; shares compounds with HCV NS3 hel inh; fluorescent intercalator displacement from DNA, fluorescence; IC50, µM; 120 tested, under 10 active; AID 2172; call rule not given here
# * marks the source's active call; other numbers are inactive results; i = inactive; · = no result given. Unless noted, no stated cut-off is given here; in the data, active means inhibition above about 37%; inactive means the rest.
SMILES,HSF1 inh,HCV core dimer,DNA FID counter-1,HSF-1 act,HCV NS3 hel inh,HSP90 refold inh,NS3 hel confirm,DNA FID counter-2,others
CCC1C=CC=CC[C@H](C)[C@@H](O)[C@](C)(O)C(=O)[C@@H](C)[C@H](O)[C@@H](C)C(=O)[C@H](C)[C@@H](O)[C@H](C)C=CC(=O)OC2[C@@H](C)C(CC1)OC1(CC[C@@H](C)C(C[C@H](C)O)O1)[C@@H]2C (some centres not stated),·,-9.1,·,·,·,·,·,·,
CCCc1cc(=O)oc2cc(OCC(=O)N3CCC(C(=O)O)(c4ccccc4)CC3)ccc12,-6.4,1.8,-23.5,2.6,48.8*,0.1,-23.8,-26.0,
C=CCN1C(=O)NC(=O)/C(=C\c2ccc(-c3ccccc3[N+](=O)[O-])o2)C1=O,-2.3,2.1,-7.6,-6.3,8.3,0.9,·,·,
O=C(c1ccccc1)c1cn(CC(=O)N2CCOCC2)c2ccccc12,-0.7,-4.1,-9.2,-17.7,57.0*,4.9,-6.9,3.5,
CC(=O)c1ccc2c(c1)C1C(Cl)C(Sc3ccccc3[N+](=O)[O-])CC1C(C(=O)O)N2 (configuration not stated),·,-2.2,-3.4,·,40.7*,4.1,52.0*,7.3,
CC(C)(C)C(=O)NC1CCSC1=O (configuration not stated),2.2,-0.7,0.2,2.3,1.8,0.8,·,·,
COc1ccc(N2C(=O)NC(=O)/C(=C/c3ccc([N+](=O)[O-])s3)C2=O)cc1,20.8,1.3,-7.7,64.3*,38.5*,0.3,50.1*,0.2,DNA FID DR=i
COc1ccc(N2CCN(Cc3nc4ccccc4[nH]3)CC2)cc1,0.3,-14.7,-13.7,-8.2,37.9*,4.8,-11.2,-1.6,
O=C(N/N=C/c1c(O)n(CCc2ccc(F)cc2)c(=O)[nH]c1=O)c1ccncc1,-0.4,-8.0,-31.1,3.0,37.9*,-1.8,-5.8,-13.0,
C=CCN1C(=O)/C(=C/c2cccs2)C(=O)NC1=S,-6.2,0.6,-6.9,24.4,17.8,0.3,·,·,
O=CNc1ccc(OP(=O)(Oc2ccccc2)Oc2ccccc2)cc1,-7.3,5.0,-33.9,1.6,-13.5,-3.6,·,·,
CN1CCN(C(=O)Cc2nc3ccccc3[nH]2)CC1,0.9,-3.1,1.2,16.3,-1.6,-3.0,·,·,
O=c1[nH]c(=O)n(Cc2ccco2)c(O)c1C=NC1CC1,1.3,4.7,-2.8,20.8,0.7,0.1,·,·,
Cc1cc(/C=C2/C(=O)NC(=O)N(Cc3ccco3)C2=O)c(C)n1-c1ccccc1,-29.2,35.0,-22.9,-37.6,49.8*,6.5,7.5,-28.6,
Cc1cccc(OP(=O)(Oc2ccccc2)OC(c2ccccc2)C(F)(F)F)c1 (configuration not stated),9.0,7.5,-19.2,9.6,-3.8,-1.3,·,·,
CC[n+]1c(/C=C/C=C/c2ccc(N(C)C)cc2)sc2ccccc21,-3.7,-28.9,2.7,-27.5,48.1*,2.3,107.3*,36.0,
CN(C)c1ccc(/C=C2/C(=O)NC(=O)N(Cc3ccco3)C2=O)cc1,0.5,4.4,-17.7,-8.1,25.1,2.5,·,·,
O=C1NC(=O)N(Cc2ccco2)C(=O)/C1=C\c1cccn1CCOc1ccc(Cl)cc1,2.8,0.7,-21.8,6.0,43.7*,-0.9,24.7,-5.4,
Cc1cc(OCC(=O)N2CCC(C(=O)O)CC2)c2c3c(c(=O)oc2c1)CCC3,-0.9,0.1,-16.1,-0.4,24.6,-2.2,·,·,
O=C1NC(=O)N(Cc2ccco2)C(=O)/C1=C/c1ccc(-c2cccc([N+](=O)[O-])c2)o1,0.1,16.0,1.0,9.6,38.6*,5.0,66.5*,17.6,
Brc1ccc2c(c1)C(OC1CN3CCC1CC3)c1ccccc1CS2 (configuration not stated),-3.2,-18.2,21.3,15.9,-62.6,-4.0,·,·,
O=c1nc(/C=C/c2ccc(Cl)cc2Cl)cc(C(F)(F)F)[nH]1,6.2,·,-26.7,11.1,46.4*,8.2,70.4*,-16.4,
Cc1cccc(N2C(=O)NC(=O)/C(=C/c3ccc(-c4ccc(C(=O)O)c(Cl)c4)o3)C2=O)c1,·,-0.4,-21.9,·,37.3*,0.6,-22.4,13.6,
Cc1ccc(S(=O)(=O)N2CCN(C(=O)COC(=O)Cc3ccccc3)CC2)c(C)c1,1.7,4.5,·,-18.5,·,·,·,·,
CC[C@H]1CN(C)CCc2c([nH]c3ccccc23)C(=O)C[C@@H]1/C(=C\OC)C(=O)OC,0.5,-1.1,·,-0.1,·,·,·,·,
SMILES,HSF1 inh,HCV core dimer,DNA FID counter-1,HSF-1 act,HCV NS3 hel inh,HSP90 refold inh,NS3 hel confirm,DNA FID counter-2,others
O=C1NC(=O)N(Cc2ccccc2)C(=O)/C1=C/C=C/c1ccco1,4.3,11.5,-16.4,-0.8,33.3,2.2,·,·,
CC(C)n1c(=O)c(C=Nc2ccc(F)cc2)c(O)n(Cc2ccco2)c1=O,·,22.6,-43.3,·,48.2*,5.6,-4.8,5.1,
CCN1C(=O)C(=C/C=C/c2ccco2)C(=O)N(CC)C1=S,-1.2,45.9,-18.6,19.3,39.1*,-2.9,75.3*,5.9,
Cn1c(O)c(C=NCCN2CCN(C(=O)Nc3ccccc3)CC2)c(=O)n(C)c1=O,-2.1,-3.7,-11.9,-4.0,-3.7,3.7,·,·,
O=C1NC(=S)N(c2ccccc2)C(=O)/C1=C/c1ccco1,-6.3,4.0,-7.4,11.3,41.2*,6.6,68.8*,0.3,
O=C(c1ccccc1)c1cn(CC(=O)N2CCCC2)c2ccccc12,-0.1,-1.4,-12.5,-23.1,-11.5,0.3,·,·,
CN(C)[C@@H]1C(=O)C(C(N)=O)=C(O)[C@@]2(O)C(=O)C3=C(O)c4c(O)cccc4[C@@](C)(O)C3C[C@@H]12 (some centres not stated),-2.2,-6.0,·,1.6,·,·,·,·,
COc1cccc(N2C(=O)/C(=C/c3ccc(C)o3)C(=O)NC2=S)c1,3.5,9.2,-16.6,4.3,36.1*,0.6,59.5*,-13.5,
O=C(CCCc1ccccc1)NCCc1cnc[nH]1,14.1,-1.6,0.5,4.1,-12.1,-2.4,·,·,
O=C1NC(=S)N(Cc2ccco2)C(=O)/C1=C\c1cccs1,·,·,-6.1,·,51.6*,4.3,77.1*,21.0,
O=C(O)c1cccc2c1NC(C(=O)O)C1CC(Sc3ccccc3[N+](=O)[O-])C(Cl)C21 (configuration not stated),·,-5.7,-1.2,·,34.7,0.4,·,·,
Cc1ccc(/C=C2\C(=O)NC(=S)N(c3ccc(F)cc3)C2=O)o1,-3.3,·,-11.0,-16.3,19.7,5.3,·,·,
CCn1c(O)c(C=Nc2ccc(N3CCOCC3)cc2)c(=O)n(CC)c1=S,-28.6,-4.8,1.2,-37.2,39.7*,4.9,-7.0,-22.4,

# Bioassay records: PubChem, several laboratories
